Measured values: ChEMBL document CHEMBL3822431, “Hydroxychalcone inhibitors of Streptococcus mutans glucosyl transferases and biofilms as potential anticaries agents” (Bioorg Med Chem Lett, 2016)
The source made the active and inactive calls. The calls are words filed in the database; no cut-off is given here.

Legend:
[1] = biological target: T1, Glucosyltransferase-S (Streptococcus mutans serotype c (strain ATCC 700610 / UA159)) (UniProt P49331); test: Inhibition of Wild-type Streptococcus mutans UA159 glucosyltransferase D at 50 uM by zymography
T1 sequence (whole entry): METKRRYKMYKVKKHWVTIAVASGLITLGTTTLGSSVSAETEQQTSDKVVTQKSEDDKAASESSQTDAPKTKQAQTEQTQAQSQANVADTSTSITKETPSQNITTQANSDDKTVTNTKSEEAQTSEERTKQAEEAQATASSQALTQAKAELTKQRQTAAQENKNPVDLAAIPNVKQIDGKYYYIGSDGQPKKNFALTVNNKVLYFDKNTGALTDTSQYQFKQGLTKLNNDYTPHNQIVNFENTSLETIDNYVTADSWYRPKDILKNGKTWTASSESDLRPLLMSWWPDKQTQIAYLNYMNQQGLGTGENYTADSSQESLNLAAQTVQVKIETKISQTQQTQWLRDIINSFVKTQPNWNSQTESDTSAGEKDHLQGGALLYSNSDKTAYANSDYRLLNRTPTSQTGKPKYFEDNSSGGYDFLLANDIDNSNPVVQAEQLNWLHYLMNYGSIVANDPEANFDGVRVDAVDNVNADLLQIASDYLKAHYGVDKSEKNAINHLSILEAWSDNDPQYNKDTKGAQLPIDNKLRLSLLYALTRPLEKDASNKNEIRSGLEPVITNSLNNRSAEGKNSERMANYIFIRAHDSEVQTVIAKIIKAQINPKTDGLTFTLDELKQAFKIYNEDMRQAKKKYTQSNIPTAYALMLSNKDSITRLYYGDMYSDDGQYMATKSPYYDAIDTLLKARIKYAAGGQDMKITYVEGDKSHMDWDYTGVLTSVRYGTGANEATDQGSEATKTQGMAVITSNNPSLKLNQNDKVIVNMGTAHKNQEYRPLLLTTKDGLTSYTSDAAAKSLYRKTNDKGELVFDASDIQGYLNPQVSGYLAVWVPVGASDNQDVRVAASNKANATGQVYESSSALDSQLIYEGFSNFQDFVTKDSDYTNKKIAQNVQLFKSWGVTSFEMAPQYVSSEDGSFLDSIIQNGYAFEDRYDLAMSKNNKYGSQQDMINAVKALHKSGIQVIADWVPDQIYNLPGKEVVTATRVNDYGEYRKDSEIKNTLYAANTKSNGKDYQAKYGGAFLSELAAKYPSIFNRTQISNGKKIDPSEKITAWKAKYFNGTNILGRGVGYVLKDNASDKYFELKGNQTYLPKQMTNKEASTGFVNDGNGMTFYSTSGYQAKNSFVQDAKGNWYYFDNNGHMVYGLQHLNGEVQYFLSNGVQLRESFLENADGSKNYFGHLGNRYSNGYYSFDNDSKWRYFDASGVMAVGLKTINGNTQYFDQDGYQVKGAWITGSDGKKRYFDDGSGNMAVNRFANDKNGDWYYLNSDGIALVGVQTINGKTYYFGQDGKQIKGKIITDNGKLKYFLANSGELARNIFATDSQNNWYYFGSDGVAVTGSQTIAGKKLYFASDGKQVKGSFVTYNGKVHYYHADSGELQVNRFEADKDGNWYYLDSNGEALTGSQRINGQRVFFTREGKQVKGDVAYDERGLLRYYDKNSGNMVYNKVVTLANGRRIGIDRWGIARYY
In short: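 Compound (50 µM) added to overnight S. mutans UA159 wild-type cultures; Gtfs concentrated from supernatants, run on duplicate SDS-PAGE; second gel used for zymogram, glucan band intensity taken as Gtf activity.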

[2] = biological target: T2, Glucosyltransferase-SI (Streptococcus mutans serotype c (strain ATCC 700610 / UA159)) (UniProt P13470); test: Inhibition of Wild-type Streptococcus mutans UA159 glucosyltransferase C at 50 uM by coomassie blue staining based SDS-PAGE method
T2 sequence (whole entry): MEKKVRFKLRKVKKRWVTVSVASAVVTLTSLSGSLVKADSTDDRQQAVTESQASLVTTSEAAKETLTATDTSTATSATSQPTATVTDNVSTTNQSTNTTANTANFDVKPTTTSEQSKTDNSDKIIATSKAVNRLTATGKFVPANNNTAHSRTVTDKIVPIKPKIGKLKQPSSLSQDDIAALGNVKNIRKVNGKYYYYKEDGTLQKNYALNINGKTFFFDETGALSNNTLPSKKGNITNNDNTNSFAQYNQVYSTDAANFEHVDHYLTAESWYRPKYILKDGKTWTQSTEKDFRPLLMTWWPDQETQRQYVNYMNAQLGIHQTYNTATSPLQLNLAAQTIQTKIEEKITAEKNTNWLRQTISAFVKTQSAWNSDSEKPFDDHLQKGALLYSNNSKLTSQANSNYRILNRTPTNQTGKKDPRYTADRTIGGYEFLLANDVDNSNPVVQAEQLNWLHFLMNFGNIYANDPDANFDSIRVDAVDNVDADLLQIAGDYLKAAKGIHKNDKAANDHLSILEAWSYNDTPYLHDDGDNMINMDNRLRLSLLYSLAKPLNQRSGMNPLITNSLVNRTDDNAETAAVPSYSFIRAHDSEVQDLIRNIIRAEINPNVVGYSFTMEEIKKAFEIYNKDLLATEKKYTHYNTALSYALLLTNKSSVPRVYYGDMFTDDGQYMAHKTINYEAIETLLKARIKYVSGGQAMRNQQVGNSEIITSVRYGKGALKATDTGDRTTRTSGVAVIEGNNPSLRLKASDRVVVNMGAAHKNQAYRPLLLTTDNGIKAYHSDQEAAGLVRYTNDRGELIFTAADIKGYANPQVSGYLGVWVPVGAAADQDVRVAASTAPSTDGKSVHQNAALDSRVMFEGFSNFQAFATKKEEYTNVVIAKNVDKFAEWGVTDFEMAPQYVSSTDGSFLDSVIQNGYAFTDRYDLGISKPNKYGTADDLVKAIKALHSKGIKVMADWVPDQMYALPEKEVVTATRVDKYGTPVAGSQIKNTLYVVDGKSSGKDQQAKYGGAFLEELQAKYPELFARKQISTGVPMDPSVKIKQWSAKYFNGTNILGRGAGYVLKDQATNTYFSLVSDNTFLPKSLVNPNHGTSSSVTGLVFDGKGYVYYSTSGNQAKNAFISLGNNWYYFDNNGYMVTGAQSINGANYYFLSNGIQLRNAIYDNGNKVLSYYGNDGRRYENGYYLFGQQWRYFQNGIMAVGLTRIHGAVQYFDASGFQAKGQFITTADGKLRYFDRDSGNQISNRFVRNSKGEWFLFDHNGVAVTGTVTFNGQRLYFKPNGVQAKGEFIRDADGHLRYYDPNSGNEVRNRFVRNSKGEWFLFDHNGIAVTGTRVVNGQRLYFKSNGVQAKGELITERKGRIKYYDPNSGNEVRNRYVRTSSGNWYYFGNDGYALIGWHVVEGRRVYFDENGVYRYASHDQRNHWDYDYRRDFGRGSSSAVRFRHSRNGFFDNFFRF
In short: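 Compound (50 µM) added to overnight S. mutans UA159 wild-type cultures; Gtfs collected and concentrated from supernatants, run on SDS-PAGE in duplicate; one gel Coomassie blue stained for protein levels.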

Structure (SMILES)	inhibition [1]	inhibition [2]
O=C(/C=C\c1ccc(O)cc1O)c1cccc(O)c1	Active	Active
O=C(/C=C/c1ccc(O)cc1O)c1ccc(O)cc1	Active	Active
O=C(/C=C\c1ccc(O)cc1O)c1ccc(O)cc1	Active	Active
O=C(/C=C/c1ccc(O)cc1O)c1cccc(O)c1 (stereo in doubt; 9a)	Active	Active
O=C(/C=C/c1cc(O)c(O)cc1O)c1ccccc1O (stereo in doubt; 18c)	Active	Active
